Screens from PubChem BioAssay.
Sampled rows, rich in hits. Any-hit rate of the full collection: about 2%.
TDP2 inh: human TDP2 enzyme inhibitors, primary screen, biochemical, epi absorbance, recombinant enzyme. Tyrosyl-DNA phosphodiesterase 2 (Homo sapiens), O95551. T5PNP hydrolysis, p-nitrophenol absorbance 415 nm. inhibition, % at 12.8 µM. 0.34% of 370,000 active. AID 720702, 2013;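 active means inhibition above the mean of all tested compounds plus 3 SD, set per campaign, cut at about 25% in these data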
Target sequence (O95551 whole entry, looked up): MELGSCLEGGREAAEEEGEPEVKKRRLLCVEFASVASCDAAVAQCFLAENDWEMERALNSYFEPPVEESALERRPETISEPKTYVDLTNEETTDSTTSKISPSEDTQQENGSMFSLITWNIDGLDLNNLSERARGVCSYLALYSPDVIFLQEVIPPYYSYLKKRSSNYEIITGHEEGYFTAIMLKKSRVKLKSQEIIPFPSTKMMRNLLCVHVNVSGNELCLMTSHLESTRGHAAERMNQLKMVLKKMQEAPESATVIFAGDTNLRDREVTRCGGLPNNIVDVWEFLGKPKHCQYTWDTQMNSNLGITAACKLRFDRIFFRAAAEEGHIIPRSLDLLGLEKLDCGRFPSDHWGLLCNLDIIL
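Assay system: Recombinant human TDP2 | Quantity: 120 nM TDP2 per well | Incubation: 2 h at 37 °C | Signal: Epi absorbance | Evaluation: Percent inhibition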
ASAP1 GAP inh: inhibitors of human ASAP1 ArfGAP activity, primary screen, biochemical, fluorescence polarization. Arf-GAP with SH3 domain, ANK repeat and PH domain-containing protein 1 (Homo sapiens), …. ASAP1-stimulated ARF1 GTP hydrolysis, GDP FP detection. inhibition, % at 16.5 µM. 0.19% of 360,000 active. AID 624377, 2012; in the data active means inhibition above about 25%
Target sequence (Q9ULH1 325-724 limits assumed): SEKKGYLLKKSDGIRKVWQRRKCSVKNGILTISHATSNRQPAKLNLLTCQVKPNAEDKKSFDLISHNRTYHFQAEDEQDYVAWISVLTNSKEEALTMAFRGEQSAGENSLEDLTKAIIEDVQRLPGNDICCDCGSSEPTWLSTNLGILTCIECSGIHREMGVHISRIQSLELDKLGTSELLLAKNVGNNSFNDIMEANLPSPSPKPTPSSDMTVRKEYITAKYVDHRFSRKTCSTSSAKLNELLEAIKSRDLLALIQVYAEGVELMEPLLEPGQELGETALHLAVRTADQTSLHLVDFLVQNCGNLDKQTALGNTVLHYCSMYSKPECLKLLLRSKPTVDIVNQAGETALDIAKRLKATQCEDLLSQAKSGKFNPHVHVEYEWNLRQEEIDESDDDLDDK
ARFGAP1 inhibitor: inhibitors of rat ARFGAP1 GAP activity, primary screen, biochemical, fluorescence polarization, GDP tracer. inhibition, % at 16.5 µM. ADP-ribosylation factor GTPase-activating protein 1 (Rattus norvegicus), Q62848. 0.26% of 360,000 active. Arfgap1-stimulated ARF1 GTP hydrolysis, GDP FP detection;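 active means inhibition above a per-plate limit, mean inhibition of low control wells plus 3 SD, cut at about 25% in these data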
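System: truncated rat Arfgap1 GAP domain / Benchmarks: high control wells lacking Arfgap1, low control full reaction with DMSO / Times: compound-enzyme preincubation 20 min, reaction 120 min, detection 60 min, 25 °C / Repeats: one replicate per compound / Also added: human ARF1(Δ1-17)-GTP substrate / Measured by: Tracer-displacement fluorescence polarization with EDTA stop, 620/688 nm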
LEDGF integ inh: blockers of LEDGF/p75-dependent integrase strand transfer – biochemical, TR-FRET, high throughput, primary screen. HIV-1 integrase (with human LEDGF/p75). TR-FRET IN-LEDGF/p75 DNA integration, Eu/Cy5. inhibition, % at 3.7 µM. 0.64% of 370,000 active;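 active means inhibition above the screen-wide mean plus 3 SD, cut at about 13% in these data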;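 further: signal is the Cy5 over europium emission ratio at 671 and 618 nm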
UHRF1 MBD2 ctr: UHRF1 methylated DNA binding inhibitors, primary screen, counter-screen for MBD2 inhibitor project, biochemical, TR-FRET, human UHRF1, single concentration | inhibition, % at 4.4 µM | UHRF1 binding to methylated oligo | 0.75% of 370,000 active;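 further: UHRF1 SRA domain binding a hemimethylated CpG hairpin DNA probe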
MBD2 DNA inh: inhibitors of MBD2 binding to methylated DNA, primary screen, biochemical, TR-FRET, DNA-binding domain, human | MBD2 binding to methylated oligonucleotide | Methyl-CpG-binding domain protein 2 (Homo sapiens), Q9UBB5 | 0.31% of 370,000 active | inhibition, % at 4.4 µM; in the data active means inhibition above about 13%
UHRF1 DNA bind: UHRF1 methylated DNA binding inhibitors, counter-screen for MBD2 inhibitor project, biochemical, TR-FRET, human UHRF1; AID 720530, 2013; 25% of 1,000 active; inhibition, % at 4.4 µM; shares compounds with MBD2 DNA inh; UHRF1 binding to methylated oligonucleotide;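 further: UHRF1 SRA domain binding a labeled hemimethylated CpG hairpin DNA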
MBD2 confirm: inhibitors of MBD2 binding to methylated DNA, confirmation, biochemical, TR-FRET, DNA-binding domain, human; shares compounds with MBD2 DNA inh; TR-FRET MBD2-DBD binding to methylated oligonucleotide; inhibition, % at 4.4 µM; 26% of 1,000 active; in the data active means inhibition above about 14%
Large screens that a line does not name were inactive (follow-up assays come after a bar, where shown). Unless noted, no stated cut-off is given here; in the data, active means inhibition above about 21%; inactive means the rest.

CC(CCN1CCC(C(O)(c2ccccc2)c2ccccc2)CC1)Oc1ccc(F)cc1 (centres undefined)	none (no result: ASAP1 GAP inh, ARFGAP1 inhibitor)
COC(=O)[C@]12C[C@H](CC(=O)N3CCN(C(=O)c4ccco4)CC3)C(=O)N(CCc3ccc(OC)c(OC)c3)C1=C[C@H](C1CCCC1)O[C@@H]2C	none (no result: ASAP1 GAP inh, ARFGAP1 inhibitor)
CCOC(=O)C1CCCN(C(=O)c2c(-c3ccccc3Cl)noc2C)C1 (centres undefined)	none
O=C1C=C(Nc2ccc(O)cc2)C(=O)c2ccccc21	none
Cc1ccc(S(=O)(=O)N2CCN(c3ncccn3)CC2)c(C)c1	none
Cc1ccc(-c2nc3ccc(Cl)cn3c2CC2CCCCC2)cc1	none
CCCCn1nnnc1C(CCc1ccccc1)N1CCN(C/C=C/c2ccccc2)CC1 (centres undefined)	MBD2 DNA inh 14.6 | UHRF1 DNA bind inactive | MBD2 confirm inactive
COC(=O)c1ccc(OC)c(CSc2nnc(COc3ccc(Cl)cc3)o2)c1	MBD2 DNA inh 14 | UHRF1 DNA bind inactive | MBD2 confirm inactive
COc1ccc(N2CCN(C(=O)c3ccc4c(c3)CC(c3ccccc3)OC4=O)CC2)cc1 (centres undefined)	UHRF1 MBD2 ctr 20.9, MBD2 DNA inh 13.6 | UHRF1 DNA bind inactive | MBD2 confirm inactive
CC(C)(C)[C@@H]1/C(=C/C2CC2)N2C(=O)C[C@@H](c3ccccc3)N=C2N1Cc1ccc2c(c1)OCO2	none (no result: ASAP1 GAP inh, ARFGAP1 inhibitor)
COc1ccccc1Nc1nnc(C)c(=O)[nH]1	none
O=C(NCCCc1ccccc1)[C@@H]1Cc2ccccc2CN1	none
COc1ccc(N2CCN(C(=O)CNC(=O)Cn3cnc4sc(C)c(C)c4c3=O)CC2)cc1	MBD2 DNA inh 86.4 | UHRF1 DNA bind inactive | MBD2 confirm inactive
COc1ccc(C(=O)OCC(=O)c2ccc[nH]2)cc1	MBD2 DNA inh 67 | UHRF1 DNA bind inactive | MBD2 confirm inactive
CSc1nc2ccccc2n1Cc1cccc([N+](=O)[O-])c1	MBD2 DNA inh 16 | UHRF1 DNA bind inactive | MBD2 confirm inactive
O=C(NCc1ccncc1)C1CCC(=O)N(CCc2ccc(Cl)cc2)C1 (centres undefined)	UHRF1 MBD2 ctr 48.7, MBD2 DNA inh 24.5 | UHRF1 DNA bind inactive | MBD2 confirm inactive
Cc1ccc(C)c(S(=O)(=O)N2CCN(c3ncccn3)CC2)c1	MBD2 DNA inh 15 | UHRF1 DNA bind inactive | MBD2 confirm inactive
CCCCCN1CCCCC(NC(=O)C2CCCCC2)C1=O (centres undefined)	none (no result: ASAP1 GAP inh, ARFGAP1 inhibitor)
CCCCOCCCNC(=O)C[C@H]1C[C@@]2(C(=O)OC)C(=C[C@H](C(C)C)O[C@@H]2C2CC2)N(CCC2=CCCCC2)C1=O	none (no result: ASAP1 GAP inh, ARFGAP1 inhibitor)
COc1ccc(C(C(=O)NC2CCCC2)N(C(=O)c2ccco2)c2ccc(OC)c(OC)c2)cc1 (centres undefined)	none
O=C(Cn1cc(COc2ccccc2C(F)(F)F)nn1)c1ccc(O)cc1	UHRF1 MBD2 ctr 22, MBD2 DNA inh 15 | UHRF1 DNA bind inactive | MBD2 confirm inactive
CC(=O)Nc1ccc(NC(=O)C(C)OC(=O)C2(c3ccc(Cl)cc3)CCCC2)cc1 (centres undefined)	UHRF1 MBD2 ctr 25, MBD2 DNA inh 19 | UHRF1 DNA bind inactive | MBD2 confirm inactive
CCCCCCCCN1C(=O)[C@@H](CC(=O)NCCc2ccccc2OC)C[C@@]2(C(=O)OC)C1=C[C@H](C(C)C)O[C@@H]2C1CC1	none (no result: ASAP1 GAP inh, ARFGAP1 inhibitor)
Cc1nn2c(-c3ccc(S(=O)(=O)N4CCN(CCO)CC4)o3)nnc2c2ccccc12	MBD2 DNA inh 16 | UHRF1 DNA bind inactive | MBD2 confirm inactive
CCCN(CCC)Cc1cc(=O)oc2cc(C)c(C)cc12	none
CCC(=O)Nc1ccc(C(=O)COC(=O)c2nc3nccc(C)n3n2)cc1	UHRF1 MBD2 ctr 55.5, MBD2 DNA inh 34.0 | UHRF1 DNA bind 31.3 | MBD2 confirm 29.9
COc1ccc(NC(=O)CSc2nnc(-c3n[nH]c4c3CCC4)n2N)cc1	none (no result: ASAP1 GAP inh, ARFGAP1 inhibitor)
COC(=O)c1sccc1NC(=O)Nc1ccccc1C	none
COc1ccc(CCNS(=O)(=O)c2c(C)n[nH]c2C)cc1	none (no result: ASAP1 GAP inh, ARFGAP1 inhibitor)
COc1ccc(C)cc1NC(=O)c1cccc(C(=O)Nc2cc(C)ccc2OC)c1	MBD2 DNA inh 74.0 | UHRF1 DNA bind inactive | MBD2 confirm inactive
CCCc1nc2c3ccccc3ccn2c1Cc1ccccc1OC	none
CCCCN(C(=O)c1cccc(N2C(=O)c3ccccc3C2=O)c1)c1c(N)n(CC(C)C)c(=O)[nH]c1=O	none
COc1cc2c(C#N)c(N3CCN(C)CC3)nc(N)c2c(N)n1	none
CSc1nc2ccccc2n1Cc1cccc(F)c1	none
CN(C)c1ncc(C2=C(Cl)C(=O)C(N3CCCC3)=C(Cl)C2=O)s1	TDP2 inh 27.3, LEDGF integ inh 62.8, UHRF1 MBD2 ctr 72.6, MBD2 DNA inh 24.3 | UHRF1 DNA bind 36.4 | MBD2 confirm 24.0
COCCCN1C(=O)C(=O)/C(=C(/O)c2ccccc2)C1c1ccc(N(C)C)cc1 (centres undefined)	none
Cc1ccc(-c2cc(C(=O)NN=Cc3ccc(-c4ccccc4)cc3)[nH]n2)cc1C	none (no result: ASAP1 GAP inh, ARFGAP1 inhibitor)
CC1(C(=O)Nc2ccc3c(c2)OCO3)CCN1C(=O)CCC1CCCC1 (centres undefined)	MBD2 DNA inh 20 | UHRF1 DNA bind inactive | MBD2 confirm inactive
COC(=O)C[C@@H]1CC[C@@H](NC(=O)C2CCC2)[C@@H](CO)O1	UHRF1 MBD2 ctr 23, MBD2 DNA inh 21 | UHRF1 DNA bind inactive | MBD2 confirm inactive
COCCn1c(C)cc(C(=O)COC(=O)c2cc3c(s2)CCC3)c1C	MBD2 DNA inh 16 | UHRF1 DNA bind 23 | MBD2 confirm 19
O=c1nccc(Nc2ccccc2)[nH]1	none
